# Reference: publication PMC4506215 (Nature, 2015)
# Residue numbers refer to the chain shown, from its start.
# Legend:
# [1] = molecular target: T1, wild-type AR (expressed in LAPC4) (Homo sapiens, UniProt P10275); assay: cell-based; format: binding
# T1 sequence (P10275 1-920): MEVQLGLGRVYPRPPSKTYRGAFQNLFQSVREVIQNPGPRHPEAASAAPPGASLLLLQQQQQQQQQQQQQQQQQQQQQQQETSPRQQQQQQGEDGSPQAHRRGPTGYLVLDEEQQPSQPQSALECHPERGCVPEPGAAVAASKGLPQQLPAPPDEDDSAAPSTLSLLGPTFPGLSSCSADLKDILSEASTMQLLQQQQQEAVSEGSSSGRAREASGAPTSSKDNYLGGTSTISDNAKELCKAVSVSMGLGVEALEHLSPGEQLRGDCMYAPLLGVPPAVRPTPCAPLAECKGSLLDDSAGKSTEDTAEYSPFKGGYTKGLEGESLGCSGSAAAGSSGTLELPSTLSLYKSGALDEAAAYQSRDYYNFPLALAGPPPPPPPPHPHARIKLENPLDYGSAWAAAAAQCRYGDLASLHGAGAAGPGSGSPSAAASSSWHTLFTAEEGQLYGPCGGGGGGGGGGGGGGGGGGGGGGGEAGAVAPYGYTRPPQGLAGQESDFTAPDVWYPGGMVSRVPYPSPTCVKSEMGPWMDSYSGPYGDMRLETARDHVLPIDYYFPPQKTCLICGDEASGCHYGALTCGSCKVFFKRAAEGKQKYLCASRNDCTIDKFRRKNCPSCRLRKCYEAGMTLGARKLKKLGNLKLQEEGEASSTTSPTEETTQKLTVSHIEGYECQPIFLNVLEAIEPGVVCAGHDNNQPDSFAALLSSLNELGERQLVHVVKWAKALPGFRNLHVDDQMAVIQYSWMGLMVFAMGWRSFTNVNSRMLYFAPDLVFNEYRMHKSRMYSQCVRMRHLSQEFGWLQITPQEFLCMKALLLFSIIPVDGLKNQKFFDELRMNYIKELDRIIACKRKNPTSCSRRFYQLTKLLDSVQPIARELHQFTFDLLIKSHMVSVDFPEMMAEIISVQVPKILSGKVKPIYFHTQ
# [2] = patients, wide interpatient variability; cited from earlier work
# [3] = molecular target: T2, mutant AR (expressed in LNCaP) (Homo sapiens, UniProt P10275, T878A); assay: cell-based; format: binding
# T2 sequence (P10275 1-920 T878A): T1 sequence (P10275 1-920) with T878A
# SRD5A = molecular target: T3, SRD5A (Homo sapiens, UniProt P18405); assay: Conversion of [3H]-AD to 5α-reduced androgens in LAPC4 cells; format: cell-based; settings: up to 100 μM
# T3 sequence (P18405 1-259): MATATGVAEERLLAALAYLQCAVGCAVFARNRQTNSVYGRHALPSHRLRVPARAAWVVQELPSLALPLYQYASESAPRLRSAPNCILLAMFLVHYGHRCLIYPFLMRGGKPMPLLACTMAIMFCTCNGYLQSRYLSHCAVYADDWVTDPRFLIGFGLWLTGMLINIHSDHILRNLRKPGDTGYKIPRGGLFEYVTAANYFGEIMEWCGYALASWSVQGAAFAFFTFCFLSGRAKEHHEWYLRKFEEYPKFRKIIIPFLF
# Procedure, shortened: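 LAPC4 cells (IMDM, 10% FBS) seeded at 0.2 million/well for ~24 h, then given [3H]-AD mixed with unlabeled AD (final 100 nM, ~1,000,000 cpm/well) plus test compound at 37°C. Medium treated with β-glucuronidase (65°C, 2 h), extracted with ethyl acetate:isooctane (1:1), dried. Steroids separated by C18 reverse-phase HPLC, methanol/water gradient. Biological n=3; repeated three times.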
# metastatic CRPC = settings: cited from earlier work
# LNCaP cells = assay: Cell proliferation assay, DHT-induced growth; format: cell-based; settings: DHT 0.5 nM, 2, 4 and 6 days
# Procedure, shortened: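 LNCaP cells (0.1 million/mL) in phenol red-free RPMI-1640 with 10% charcoal-stripped FBS plus androgen and/or test compound. Medium changed every other day. Cells lysed after 2, 4 or 6 days; growth measured as DNA content by Hoechst fluorescence. Two-tailed Student's t-test.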
SMILES,IC50 [1],Cmax [2],IC50 [3],effect on conversion from AD to 5α-reduced androgens (SRD5A),survival in metastatic CRPC (metastatic CRPC),effect on DHT-stimulated cell growth (LNCaP cells)
"C[C@]12CC[C@H](O)CC1=CC[C@@H]1[C@@H]2CC[C@]2(C)C(c3cccnc3)=CC[C@@H]12 [Abi, abiraterone]",> 500 nM,~1000 nM,418 nM,no detectable effect,,
CNC(=O)c1ccc2cc([C@@]3(O)CCn4cncc43)ccc2c1 [TAK-700],,,,,failed to prolong survival,
CNC(=O)c1ccc(N2C(=S)N(c3ccc(C#N)c(C(F)(F)F)c3)C(=O)C2(C)C)cc1F [enzalutamide],,,,no detectable effect,,more potent than Abi
